Columns and labels:
Mus musculus [1] = assay: Median survival time of the treated control groups, in which there are no 30-day survivors at dose 100 mg/kg in exp8; type: functional
[2] = Ratio of number of 60-day survivors to the total treated mice at dose 50 mg/kg in exp8; 2/6; type: functional
Mus musculus [3] = assay: Median survival time of the untreated control groups, in which there are no 30-day survivors at dose 33 mg/kg in exp5; type: functional
Mus musculus [4] = assay: Median survival time of the untreated control groups, in which there are no 30-day survivors at dose 33 mg/kg in exp4; type: functional
Mus musculus [5] = assay: Change in weight by day 5, obtained by subtracting treated groups of animals minus control groups of animals at dose 15 mg/kg in exp3.; type: functional
Method in brief: (§1)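 Mice were inoculated ip with 10^6 P388 leukemia cells on day 0 and weighed 19–22 g that day. Compound was given ip once daily on days 1–5, within about 5 min of preparing the solution or suspension, to groups of six (occasionally five). Thirty inoculated untreated mice served as controls. The value is the average weight change of treated mice minus that of controls on day 5.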

[6] = Ratio of number of 30-day survivors to the total treated mice at dose 50 mg/kg in exp2; 2/5; type: functional
Mus musculus [7] = assay: Mortality by day 5 expressed as number of mice died to the total treated at dose 22 mg/kg in exp7; 0/6; type: ADME, organism-based; parameters: dose 22 mg/kg; conditions: in vivo
Mus musculus [8] = assay: Change in weight by day 5, obtained by subtracting treated groups of animals minus control groups of animals at dose 75 mg/kg in exp2.; type: functional; method in brief: as §1
Mus musculus [9] = assay: Change in weight by day 5, obtained by subtracting treated groups of animals minus control groups of animals at dose 100 mg/kg in exp1; type: functional; method in brief: as §1
[10] = Ratio of number of 30-day survivors to the total treated mice at dose 50 mg/kg in exp1; 4/6; type: functional
Mus musculus [11] = assay: Mortality by day 5 expressed as number of mice died to the total treated at dose 33 mg/kg in exp4; 0/6; type: ADME, organism-based; parameters: dose 33 mg/kg; conditions: in vivo
Mus musculus [12] = assay: Median survival time of the treated control groups, in which there are no 30-day survivors at dose 22 mg/kg in exp6; type: functional
[13] = Ratio of median survival times for non-survivors at dose 33 mg/kg in exp3; type: functional
Mus musculus [14] = assay: Median survival time of the treated control groups, in which there are no 30-day survivors at dose 50 mg/kg in exp1; type: functional
Mus musculus [15] = assay: Mortality by day 5 expressed as number of mice died to the total treated at dose 50 mg/kg in exp6; 0/6; type: ADME, organism-based; parameters: dose 50 mg/kg; conditions: in vivo
[16] = Ratio of median survival times for non-survivors at dose 150 mg/kg in exp2; t= toxic; type: ADME, organism-based; parameters: dose 150 mg/kg; conditions: in vivo
Method in brief: (§2)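 Mice were inoculated ip with 10^6 P388 leukemia cells on day 0. Groups of six (occasionally five) were dosed ip qd on days 1–5 with fresh suspensions; 30 mice served as untreated controls. Deaths were recorded daily up to day 60. T/C% compares the median survival of treated non-survivors (<60 days) with the control median. Medians used grouped data when there were no 30-day survivors, otherwise ungrouped data. t = toxic.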

Mus musculus [17] = assay: Change in weight by day 5, obtained by subtracting treated groups of animals minus control groups of animals at dose 50 mg/kg in exp8; type: functional; method in brief: as §1
Mus musculus [18] = assay: Change in weight by day 5, obtained by subtracting treated groups of animals minus control groups of animals at dose 33 mg/kg in exp2.; type: functional; method in brief: as §1
[19] = Ratio of median survival times for non-survivors at dose 100 mg/kg in exp1; type: functional; parameters: unit: %; method in brief: as §2
Mus musculus [20] = assay: Median survival time of the treated control groups, in which there are no 30-day survivors at dose 22 mg/kg in exp3; type: functional
Mus musculus [21] = assay: Mortality by day 5 expressed as number of mice died to the total treated at dose 22 mg/kg in exp3; 0/5; type: ADME, organism-based; parameters: dose 22 mg/kg; conditions: in vivo
Mus musculus [22] = assay: Median survival time of the treated control groups, in which there are no 30-day survivors at dose 50 mg/kg in exp6; type: functional
Mus musculus [23] = assay: Mortality by day 5 expressed as number of mice died to the total treated at dose 33 mg/kg in exp2; 0/5; type: ADME, organism-based; parameters: dose 33 mg/kg; conditions: in vivo
[24] = Ratio of median survival times for non-survivors at dose 200 mg/kg in exp1; t= toxic; type: ADME, organism-based; parameters: dose 200 mg/kg; conditions: in vivo; method in brief: as §2
Mus musculus [25] = assay: Median survival time of the treated control groups, in which there are no 30-day survivors at dose 75 mg/kg in exp2; type: functional
[26] = Ratio of number of 30-day survivors to the total treated mice at dose 33 mg/kg in exp4; 1/6; type: functional
Mus musculus [27] = assay: Mortality by day 5 expressed as number of mice died to the total treated at dose 15 mg/kg in exp3; 0/5; type: ADME, organism-based; parameters: dose 15 mg/kg; conditions: in vivo
[28] = Ratio of median survival times for non-survivors at dose 50 mg/kg in exp6; type: functional
[29] = Ratio of number of 60-day survivors to the total treated mice at dose 50 mg/kg in exp1; 2/6; type: functional
Mus musculus [30] = assay: Mortality by day 5 expressed as number of mice died to the total treated at dose 50 mg/kg in exp1; 0/5; type: ADME, organism-based; parameters: dose 50 mg/kg; conditions: in vivo
Mus musculus [31] = assay: Median survival time of the untreated control groups, in which there are no 30-day survivors at dose 33 mg/kg in exp7; type: functional
Mus musculus [32] = assay: Median survival time of the untreated control groups, in which there are no 30-day survivors at dose 50 mg/kg in exp8; type: functional
Mus musculus [33] = assay: Mortality by day 5 expressed as number of mice died to the total treated at dose 50 mg/kg in exp8; 0/6; type: ADME, organism-based; parameters: dose 50 mg/kg; conditions: in vivo
Mus musculus [34] = assay: Median survival time of the untreated control groups, in which there are no 30-day survivors at dose 200 mg/kg in exp1; type: functional
[35] = Ratio of number of 60-day survivors to the total treated mice at dose 50 mg/kg in exp5; 1/6; type: functional
Mus musculus [36] = assay: Median survival time of the untreated control groups, in which there are no 30-day survivors at dose 22 mg/kg in exp5; type: functional
Mus musculus [37] = assay: Change in weight by day 5, obtained by subtracting treated groups of animals minus control groups of animals at dose 50 mg/kg in exp2.; type: functional; method in brief: as §1
[38] = Number of 30-day survivors at dose 50 mg/kg in exp7*-one death on 6th day, one death on 27th day & four 30 day survivors; 4/6
Mus musculus [39] = assay: Median survival time of the treated control groups, in which there are no 30-day survivors at dose 22 mg/kg in exp7; type: functional
Mus musculus [40] = assay: Change in weight by day 5, obtained by subtracting treated groups of animals minus control groups of animals at dose 50 mg/kg in exp6; type: functional; method in brief: as §1
Mus musculus [41] = assay: Change in weight by day 5, obtained by subtracting treated groups of animals minus control groups of animals at dose 100 mg/kg in exp8; type: functional; method in brief: as §1
[42] = Ratio of median survival times for non-survivors at dose 75 mg/kg in exp2; type: functional

## CS(=O)(=O)CS(=O)(=O)OCCCl
Mus musculus [1]
  Median survival time: 6
[2]
  Ratio: 2
Mus musculus [3]
  Median survival time: 12
Mus musculus [4]
  Median survival time: 10.5
Mus musculus [5]
  Change in weight: -0.9
[6]
  Ratio: 2
Mus musculus [7]
  Mortality: 0
Mus musculus [8]
  Change in weight: -4.2
Mus musculus [9]
  T-C: -4 g
[10]
  Ratio: 4
Mus musculus [11]
  Mortality: 0
Mus musculus [12]
  Median survival time: 20.8
[13]
  Ratio: 198
Mus musculus [14]
  Median survival time: 31.5
Mus musculus [15]
  Mortality: 0
[16]
  Ratio: Toxic
Mus musculus [17]
  Change in weight: -1.6
Mus musculus [18]
  Change in weight: -2.5
[19]
  Ratio: 151
Mus musculus [20]
  Median survival time: 18.5
Mus musculus [21]
  Mortality: 0
Mus musculus [22]
  Median survival time: 43.5
Mus musculus [23]
  Mortality: 0
[24]
  Ratio: Toxic
Mus musculus [25]
  Median survival time: 17.5
[26]
  Ratio: 1
Mus musculus [27]
  Mortality: 0
[28]
  Ratio: 335
[29]
  Ratio: 2
Mus musculus [30]
  Mortality: 0
Mus musculus [31]
  Median survival time: 10.7
Mus musculus [32]
  Median survival time: 11
Mus musculus [33]
  Mortality: 0
Mus musculus [34]
  Median survival time: 11.2 days
[35]
  Ratio: 1
Mus musculus [36]
  Median survival time: 12
Mus musculus [37]
  Change in weight: -3.4
[38]
  30-day survivors: 4
Mus musculus [39]
  Median survival time: 18
Mus musculus [40]
  Change in weight: -3.1
Mus musculus [41]
  Change in weight: -6
[42]
  Ratio: 156

— ChEMBL document CHEMBL1122744, “2-Chloroethyl (methylsulfonyl)methanesulfonate and related (methylsulfonyl)methanesulfonates. Antineoplastic activity in vivo” (J Med Chem, 1984)
